Drawing on PubChem BioAssay AID651628 (The Scripps Research Institute Molecular Screening Center, 2012), this text covers number of anti-targets for 14 compounds.

Molecules are shown by their SMILES. The source made the active and inactive calls.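 The calls were made as follows: active = at least one off-target enzyme showing weaker fluorescent probe labeling in any proteome panel; inactive = no off-target enzyme affected in any panel.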

For this test, the system named is Membrane Proteome. Kind of test: anti-target inhibition in MCF7 proteome, late-stage follow-up, selectivity assay for PAD4 inhibitor project, cell lysate, gel-based fluorescence, soluble and membrane fractions (AID 651628). The settings on record: CA-Rh gel-based ABPP, anti-target count, at 50 µM, active compounds read high. Summed up:
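Test system: MCF7 cell proteome, soluble or membrane fraction / Amount: proteome protein concentration of 1 mg/ml / Schedule: compound 1 h, probe 1 h, 25 °C / Buffer or medium: DPBS / Detection: SDS-PAGE separation with in-gel fluorescence scanning of labelled bands / Also added: Chloroacetamide-rhodamine (CA-Rh) labelling probe, 10 µM / Doses: compound at 10 or 50 µM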
For `COC1=CC(=O)c2nc(C#N)ccc2C1=O`, the number of anti-targets is > 5 (active).
To `O=C1C(O)=C(O)C(=O)c2ncccc21` belongs > 5 (active); to `COC1=C(Br)C(=O)c2ncccc2C1=O`, > 5 (active).
For the compound `NC1=CC(=O)c2ccc(-c3cccc(C(=O)O)n3)nc2C1=O`, the number of anti-targets is 0 (inactive).
To `COC1=C(N)C(=O)c2nc(-c3nc(C(=O)O)c(C)c(-c4ccc(OC)c(OC)c4O)c3N)ccc2C1=O` belongs 0 (inactive).
To `COC(=O)c1nc(C(=O)OC)c(NC(C)=O)c(-c2ccccc2Br)c1C` belongs 0 (inactive); to `COC(=O)c1cccc(-c2ccc3c(n2)C(=O)C(Br)=CC3=O)n1`, > 5 (active).
Then `O=C1C=C(Br)C(=O)c2ncccc21`, with > 5 (active).
Regarding `COC1=C(Br)C(=O)c2nc(-c3ccccn3)ccc2C1=O`, the number of anti-targets is > 5 (active).
Then `COC(=O)c1cccc(-c2ccc3c(n2)C(=O)C(N)=CC3=O)n1`, with 0 (inactive); and `COC1=C(I)C(=O)c2nc(C#N)ccc2C1=O`, with > 5 (active); and `NC1=CC(=O)c2cccnc2C1=O`, with 0 (inactive).
To `NC1=CC(=O)c2ccc(-c3ccccn3)nc2C1=O` belongs 0 (inactive).
Then `COC1=C(N)C(=O)c2ncccc2C1=O`, with 0 (inactive).
